This is one part of the list. Calls of active or inactive are those of the source.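 The calls were made as follows: active = activation above a set limit derived from the earlier primary screen (cut at about 12% in these data); inactive = the rest.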

Sequence of Mucolipin-3 (Homo sapiens) (Q8TDD5 whole entry, looked up): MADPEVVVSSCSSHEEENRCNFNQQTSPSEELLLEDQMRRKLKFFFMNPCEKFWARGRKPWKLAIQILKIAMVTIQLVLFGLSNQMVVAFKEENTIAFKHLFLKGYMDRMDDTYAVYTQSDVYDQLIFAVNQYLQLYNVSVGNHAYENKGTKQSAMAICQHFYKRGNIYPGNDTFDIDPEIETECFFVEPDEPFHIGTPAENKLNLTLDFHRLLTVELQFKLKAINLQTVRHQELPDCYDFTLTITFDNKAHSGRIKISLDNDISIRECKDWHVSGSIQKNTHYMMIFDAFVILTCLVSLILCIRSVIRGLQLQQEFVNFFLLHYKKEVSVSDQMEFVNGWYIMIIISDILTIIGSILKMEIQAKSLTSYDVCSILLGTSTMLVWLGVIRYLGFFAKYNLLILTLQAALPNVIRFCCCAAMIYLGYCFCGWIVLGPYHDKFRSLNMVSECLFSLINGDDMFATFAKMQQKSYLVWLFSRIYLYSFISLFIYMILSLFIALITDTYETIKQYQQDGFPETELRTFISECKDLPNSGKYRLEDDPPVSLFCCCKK

This experiment concerns the target Mucolipin-3 (Homo sapiens) (UniProt Q8TDD5). The experiment in a line: activators of mucolipin-3 cation channel – cell-based, HEK293 TRPML3-YFP, Fluo-8 calcium, triplicate, confirmation (AID 1526). To be noted: Fluo-8 calcium fluorescence, at 3 µM, hits give high values, 100% set by carbachol, 0% by DMSO. A digest of the protocol: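 Test system: HEK293 line with stable human TRPML3-YFP; times: calcium dye loading 1 h at 37 °C, fluorescence read 125 s; signal: Fluo-8 calcium dye fluorescence; compound: one 3 µM nominal concentration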
With `COc1ccc(-c2noc(CN(C)S(=O)(=O)c3ccc(C)cc3)n2)cc1`, the activation was 111% (active).

Take `Cc1cccc(C)c1N1CCN(S(=O)(=O)N2CCCCC2)CC1`: the activation was 79.3% (active).

Consider `CCOC(=O)C1=C(NC(=S)NC(=O)c2ccccc2)c2ccccc2CC1(C)C`, for which the activation was 43.6% (active).

Turning to `COc1ccc(S(=O)(=O)N2CCCC2)c(C)c1C`, the activation was 13.6% (active).

Regarding `c1ccc2c(C[n+]3csc4ccccc43)cccc2c1`, the activation is 58% (active).

For the compound `O=C(CC(O)(C(F)(F)F)C(F)(F)F)Nc1ccc(Cl)c(Cl)c1`, the activation is 13.9% (active).

As to `COc1ccccc1N(CC(=O)N1CCCCC1)S(=O)(=O)c1ccccc1`, the activation was 169% (active).

In the case of `CC1(C)CCCC2=C1CC1C(=O)N(c3ccccc3)C(=O)C1C2` (stereo not drawn), the activation was 14.2% (active).

With `CC1=CC(C)(C)N(C(=O)CSc2nnc(-c3ccccc3)o2)c2ccc(C)cc21`, the activation was 48.3% (active).

`COc1ccc(N(CCC#N)S(=O)(=O)c2ccc(Cl)cc2)cc1`: the activation was 9.45% (inactive).

With `O=S(=O)(Nc1ccccc1N1CCOCC1)c1ccc(Cl)s1`, the activation was 63% (active).

Regarding `CCN(CC)C(=O)CC1(c2ccccc2OC)CCOC(C(C)C)C1` (stereo not drawn), the activation was 14.7% (active).

With `CCN(CC)S(=O)(=O)c1ccc2c3c(cccc13)C(=O)S2`, the activation was 10.5% (inactive).

Regarding `C=C(C)Cn1c(C)cc(C)c(S(=O)(=O)c2ccccc2C)c1=O`, the activation was 27.8% (active).

Turning to `CC1CCCC(C)N1C(=O)CN1CCN(c2nc(-c3ccc(F)cc3)cs2)CC1` (stereo not drawn), the activation is 20.4% (active).

As to `CCOc1ccc(S(=O)(=O)N2CCCCCC2)c2ccccc12`, the activation was 129% (active).

`COc1ccc(Cl)cc1N(CC(=O)N1CCCCC1)S(C)(=O)=O`: the activation is 71.9% (active).

For `COc1cc(/C=C(\C#N)c2nc3c(s2)CC(C)CC3)ccc1O` (stereo not drawn), the activation is 6.5% (inactive).

Source of the values: PubChem BioAssay AID1526 (The Scripps Research Institute Molecular Screening Center, 2009).
